This is a sample that favours compounds with a hit; in the whole collection about 2.3% have one here.
RBBP9 inhibitor = inhibitors of human serine hydrolase RBBP9; O75884; recombinant RBBP9, FP-Rh probe fluorescence polarization; inhibition, % at 7.94 µM; actives 0.2% (n = 220,000); AID 1515;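 active = inhibition above the campaign mean of all tested compounds plus 3 SD, cut at about 14% in these data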;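 also: plate controls were DMSO wells with RBBP9 for no effect and wells lacking RBBP9 protein for full effect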
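Test system: recombinant human RBBP9; Timing: 30 min then 45 min, 25 °C; Detection: fluorescence polarization; Control set: RBBP9 with DMSO as uninhibited control, no-protein wells as full inhibition; Compound dosing: one concentration, 7.94 µM nominal, 0.794% DMSO; Probe or stimulus: FP-Rh activity-based probe, 375 nM before mixing.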
GSTO1 inh = counter-screen for RBBP9 inhibitors: inhibitors of human GSTO1. recombinant GSTO1, activity-based probe fluorescence polarization. actives 1.1% (n = 300,000). P78417. inhibition, % at 5.96 µM;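 active = inhibition above the campaign mean inhibition plus 3 SD, cut at about 35% in these data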;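 also: 0% = GSTO1-1 with DMSO and 100% = wells lacking GSTO1-1 enzyme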
PRMT1 inh = PRMT1 (human) inhibition, primary screen; Q99873; recombinant PRMT1, activity-based probe fluorescence polarization; inhibition, % at 2.79 µM; actives 1.3% (n = 370,000); AID 652257;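 active = inhibition above about 21% made by adding two undisclosed values, limit read from the data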
PAD4 FP inh = PAD4 (human) enzyme inhibition; Q9UM07; recombinant PAD4, RCA probe fluorescence polarization; inhibition, % at 6.36 µM; actives 0.41% (n = 330,000); AID 485272;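 active = percent inhibition above a cutoff equal to the mean of all tested compounds plus 3 SD, cut at about 15% in these data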;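 also: 0% = PAD4 with RCA probe and DMSO and 100% = probe without PAD4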
Target sequence (Q9UM07 whole entry, looked up): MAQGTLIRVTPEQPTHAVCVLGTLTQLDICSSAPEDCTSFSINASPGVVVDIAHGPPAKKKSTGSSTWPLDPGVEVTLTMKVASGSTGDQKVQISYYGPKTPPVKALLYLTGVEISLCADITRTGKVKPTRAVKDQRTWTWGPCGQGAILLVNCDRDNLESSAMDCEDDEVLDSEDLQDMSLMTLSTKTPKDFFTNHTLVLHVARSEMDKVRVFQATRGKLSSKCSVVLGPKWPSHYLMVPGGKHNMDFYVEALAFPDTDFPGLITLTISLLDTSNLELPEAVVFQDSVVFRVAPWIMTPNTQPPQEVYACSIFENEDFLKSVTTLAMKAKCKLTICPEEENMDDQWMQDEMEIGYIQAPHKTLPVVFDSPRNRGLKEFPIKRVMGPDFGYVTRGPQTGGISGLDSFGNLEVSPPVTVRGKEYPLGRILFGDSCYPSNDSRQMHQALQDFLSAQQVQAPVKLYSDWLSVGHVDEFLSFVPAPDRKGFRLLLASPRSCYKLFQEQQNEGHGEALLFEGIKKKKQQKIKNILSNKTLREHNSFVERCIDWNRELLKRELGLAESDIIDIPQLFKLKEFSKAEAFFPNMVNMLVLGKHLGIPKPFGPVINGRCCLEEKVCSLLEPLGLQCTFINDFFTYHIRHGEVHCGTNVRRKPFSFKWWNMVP
PME-1 primary = PME-1 (human) inhibition. Q9Y570. recombinant PME-1, FP-Rh probe fluorescence polarization. inhibition, % at 5.9 µM. actives 0.53% (n = 320,000). AID 2130;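 active = inhibition above the campaign mean of all compounds plus 3 SD, cut at about 26% in these data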;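 also: competitive labeling of PME-1 active site by serine hydrolase directed probe; 0% = PME-1 with DMSO and 100% = wells lacking PME-1 enzyme; inhibitors block probe labeling so polarization falls and inhibition rises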
Fam108B counter = Fam108B inhibition, counter-screen for RBBP9 inhibitors; inhibition, % at 9.51 µM; recombinant Fam108B, FP-Rh probe fluorescence polarization; actives 0.33% (n = 300,000);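 active = inhibition above the screen mean inhibition plus 3 SD, computed separately per campaign, cut at about 18% in these data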;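 also: inhibitors lower polarization as less probe binds the enzyme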
RBBP9 inh conf = confirmation of human RBBP9 inhibitors; inhibition, % at 7.94 µM; shares compounds with RBBP9 inhibitor; actives 36% (n = 410); AID 1537; recombinant RBBP9, FP-Rh probe fluorescence polarization;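 active = inhibition above the hit cutoff derived for the primary screen, cut at about 15% in these data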;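 also: 0% = RBBP9 with DMSO and 100% = wells lacking RBBP9 protein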
* = called active by the depositor; nt = no result given.

SMILES	RBBP9 inhibitor	GSTO1 inh	PRMT1 inh	PAD4 FP inh	PME-1 primary	Fam108B counter	RBBP9 inh conf
O=C(Nc1nnc(-c2cc(Cl)ccc2Cl)o1)c1ccco1	nt	0.5	-5.0	-0.4	0.7	0.3	nt
COC(=O)CNC(c1ccccc1)c1cc(Br)ccc1NC(=O)CCN1CCOCC1 (centres undefined)	-5.4	4.1	18.6	0.7	-2.4	1.4	nt
CCn1c(SCC(=O)NCCc2ccccc2)nc2sc3c(c2c1=O)CCN(C)C3	0.8	-2.8	5.1	-1.8	-12.9	0.2	nt
COc1cc(-n2nnnc2SCC(=O)N2CCN(c3ccc(F)cc3)CC2)c(OC)cc1Cl	15.7*	nt	4.5	nt	nt	nt	4.6
COc1ccc(C(=O)N(CC(=O)NC(C)(C)C)c2ccc3c(c2)OCCO3)cc1OC	14.6*	-5.4	0.3	-1.0	4.5	2.4	6.4
O=C1C(C2=NC(c3ccccn3)C3C(=O)N(c4ccccc4)C(=O)C23)=C(O)c2ccccc21 (centres undefined)	59.5*	3.2	1.5	2.5	-5.5	1.1	7.8
COc1cccc2sc(N3CCN(C(=O)C4COc5ccccc5O4)CC3)nc12 (centres undefined)	nt	7.7	0.2	-1.3	4.5	1.5	nt
Cc1ccc(NCC(=O)N/N=C/c2cccn2C)cc1	17.4*	12.3	-4.9	1.7	6.1	-0.5	5.4
C/C=C/CSc1nc2c(c(=O)[nH]c(=O)n2C)n1C(C)C	14.7*	-0.4	1.4	-4.2	-7.4	1.0	3.6
O=C1c2ccccc2C(=O)N1CCN1CCc2ccccc21	17.0*	3.8	3.3	-6.0	-7.9	2.1	8.7
O=C(Nc1ccccc1)c1nn(-c2ccccc2)c(=O)cc1C(F)(F)F	-7.3	9.1	-1.8	-3.6	-0.7	5.1	nt
O=c1[nH][nH]c(-c2ccccc2O)c1C(C[N+](=O)[O-])c1ccc(Br)cc1 (centres undefined)	-12.5	29.3	2.4	-15.3	-0.4	3.7	nt
O=[N+]([O-])c1ccc(C(=S)N2CCN(c3ccc(F)cc3)CC2)cc1	14.6*	-6.4	2.8	0.1	1.7	-0.5	5.7
CC(C)(C)N1CCC1C(N)=O (centres undefined)	18.4*	-0.8	nt	3.0	-3.5	6.0	1.6
CCOC(=O)C1=C(C)NC(=O)NC1c1ccccc1Cl (centres undefined)	-5.7	-2.9	4.5	-7.1	1.2	2.5	nt
COc1ccc(OC)c(NC(=O)c2cccnc2Sc2cc(C)ccc2C)c1	40.9*	3.8	-0.2	-0.8	2.8	0.9	2.1
Cn1c(N2CCOCC2)nc2c1c(=O)n(Cc1ccc(Cl)c(Cl)c1)c(=O)n2C	18.4*	-3.6	0.2	-6.8	5.9	-0.3	4.1
CC1=CC(=NOC(=O)/C=C/c2ccccc2)C=C(C)C1=O	16.8*	2.6	2.0	-7.1	-7.6	-8.8	78.8*
O=C(NN=C1CCCC1)c1ccccc1OCCOc1ccccc1	23.0*	-3.7	-8.0	1.9	1.8	-1.2	2.6
Cc1ccc2c(c1)c1cccc3c1n2CCN3CCC(N)=O	17.0*	28.8	nt	-11.2	7.9	7.3	13.6
COc1cc(CNn2cn[nH]c2=S)cc(Cl)c1OCc1ccc(F)cc1	-7.5	0.4	11.1	-0.1	1.7	-2.0	nt
CCCn1c(SCC(=O)Nc2ccc(Cl)cn2)nnc1C1CC1	nt	-5.7	6.6	-4.2	4.1	1.1	nt
O=C(Cn1nnc2ccccc2c1=O)N1CCCc2ccccc21	15.8*	1.9	-2.2	-0.4	-4.3	3.6	-0.7
Cc1cc(C(=O)OCC(=O)NC2CCS(=O)(=O)C2)c2ccccc2n1 (centres undefined)	1.6	3.0	-1.0	-1.8	-3.1	2.5	nt
COc1cc2c(cc1OC)CN(c1ccc([N+](=O)[O-])cc1C#N)CC2	-38.0	-0.1	-0.3	2.6	8.4	6.3	nt
SMILES	RBBP9 inhibitor	GSTO1 inh	PRMT1 inh	PAD4 FP inh	PME-1 primary	Fam108B counter	RBBP9 inh conf
Cc1ccc(NC(=O)c2nc[nH]c2C(=O)N2CCOCC2)c(C(=O)c2ccccc2)c1	-8.8	2.3	-5.7	1.7	-1.4	-0.1	nt
CCCCC[C@H](O)/C=C/[C@@H]1[C@@H](C/C=C\CCCC(=O)OC)[C@@H](O)C[C@H]1O	18.0*	7.4	nt	0.3	-2.4	1.4	28.0*
O=c1c2ccccc2[nH]c(=S)n1CCCN1CCOCC1	14.7*	9.9	0.6	-7.2	-2.9	3.6	7.0
CCOC(=O)C1CCCN(CC(=O)/C=C2/N(C)c3ccccc3C2(C)C)C1 (centres undefined)	-13.9	9.8	-1.3	-6.3	-10.7	-0.7	nt
CCN(CC)c1ccc2c(C)c(Cl)c(=O)oc2c1	-0.1	5.0	1.7	-1.6	6.7	2.1	nt
O=C(OC(C(=O)Nc1ccc(Cl)cc1C(F)(F)F)c1ccccc1)C1=COCCO1 (centres undefined)	-8.4	3.5	-1.2	-2.6	-5.6	-5.1	nt
CCOc1ccc(S(=O)(=O)Nc2ccc(S(=O)(=O)N3CCCCC3)cc2)cc1	15.0*	14.3	-1.7	2.5	3.5	-3.9	0.3
C=C[C@@H]1c2ccccc2N(S(=O)(=O)c2ccc(C)cc2)[C@H](c2ccccc2C(F)(F)F)C1(C#N)C#N	nt	nt	-2.2	-0.3	-6.3	nt	nt
CN(C)S(=O)(=O)c1cccc(NC(=S)Nc2cc(Cl)cc(Cl)c2)c1	-18.6	-8.6	2.7	0.4	-1.4	-18.9	nt
COC(=O)c1cc(NCc2c(F)cccc2Cl)ccc1N1CCOCC1	-4.4	3.5	6.8	-1.4	-0.4	4.2	nt
CCOc1cc(C2C(C(=O)c3ccc(C)cc3)=C(C(=O)OC)Nc3nnnn32)ccc1O (centres undefined)	-4.6	1.7	0.3	-0.8	-0.4	-1.3	nt
OC[C@@H]1CN(Cc2ccncc2)C[C@H](n2cnc3c(N4CCCC4)ncnc32)O1	nt	nt	-2.0	nt	nt	nt	nt
CCOC(=O)C1(Cc2ccc(OC)cc2)CCN(C(=O)c2cccc3nccnc23)CC1	15.7*	1.1	1.8	0.9	-1.8	3.9	1.9
O=c1c2cc(N3CCOCC3)ccc2[nH]c(=S)n1Cc1ccccn1	14.9*	13.8	3.8	1.8	-5.3	-0.5	10.6
COc1ccc(S(=O)(=O)/N=C2/C=CC(=O)C(C)=C2C)cc1	-5.2	-1.4	nt	-5.4	-4.5	-6.8	nt
CS(=O)(=O)N(CC(=O)Nc1cccnc1)c1ccc2c(c1)OCO2	14.5*	-0.8	1.9	-3.1	-1.0	3.2	4.6
CSc1ccccc1C(=O)C1CCCN(Cc2cnn(-c3ccccc3)c2)C1 (centres undefined)	17.7*	0.4	-5.4	2.5	6.3	-3.0	0.1
O=C(Cn1cnc2c(cnn2-c2ccc(F)cc2)c1=O)NCc1ccco1	-4.9	1.9	-2.1	-0.6	-1.6	-11.3	nt
O=C(NCc1ccc(Cl)cc1)C1CC(O)CN1S(=O)(=O)c1ccc(Cl)cc1 (centres undefined)	nt	6.2	0.7	0.9	-3.2	1.3	nt
CCC(=O)N/C(=N/c1nc(C)cc(C)n1)Nc1ccc(OC)cc1	19.3*	-0.8	0.1	-2.8	1.9	-0.2	6.3
NNc1nnc2c3cc(F)ccc3n(Cc3ccccc3)c2n1	19.6*	-26.6	-4.0	-14.0	4.6	-4.0	5.5
Cn1cnc([N+](=O)[O-])c1Sc1ncn[nH]1	-6.3	6.6	-2.7	0.1	-1.8	-0.4	nt
COc1cc2ncnc(NCCCN3CCOCC3)c2cc1OC	15.0*	-0.6	-8.2	-0.8	-1.5	0.0	6.5

From PubChem
